The test system of assay [1] is Vibrio anguillarum 775. Briefly: Antimicrobial activity against Vibrio anguillarum 775 assessed as increase in bacterial survival at 100 ug/ml by broth culture growth inhibition assay. Format: functional. Summed up:
(§1)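 Broth growth-inhibition assay in tryptic soy broth (1% NaCl for vibrios) at 25°C, 200 rpm. Cultures started at 1 × 10^7 CFU/ml and were mixed 1:1 with cecropin B-containing medium. OD570 was read every 4 h for 16 h. Fractional survival is the area under the growth curve (Simpson's rule) relative to the untreated control.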

Assay [2] concerns Vibrio vulnificus. As to the kind of experiment: Antimicrobial activity against Vibrio vulnificus assessed as increase in bacterial survival at 100 ug/ml by broth culture growth inhibition assay. Format: functional, organism-based. Summed up:
as §1

Assay [3] relates to Yersinia ruckeri. Briefly: Antimicrobial activity against Yersinia ruckeri assessed as increase in bacterial survival at 100 ug/ml by broth culture growth inhibition assay. In kind it is functional. The essentials: as §1
Assay [4] can be described thus: Antimicrobial activity against Vibrio anguillarum 775. Format: functional. Summed up: (§2)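 Exponential-phase cultures (overnight broth diluted 1:1,000) in tryptic soy broth, with 1% NaCl added for vibrios, at 25°C. Cultures at 1 × 10^7 CFU/ml were mixed with an equal volume of medium containing cecropin B and shaken at 200 rpm. OD570 was read every 4 h over 16 h. Growth-curve area (Simpson's rule) was divided by the drug-free control to give a fractional area. MIC is the x-intercept of the trend line of fractional area versus concentration. Mean ± SD of three experiments, each in triplicate.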

Assay [5] concerns Vibrio vulnificus. As to the kind of experiment: Antimicrobial activity against Vibrio vulnificus. Format: functional. Summed up:
as §2

In assay [6] the test system is Yersinia ruckeri. Briefly: Antimicrobial activity against Yersinia ruckeri. In kind it is functional. Summed up: as §2
Assay [7] relates to Pseudomonas fluorescens. Briefly: Antimicrobial activity against Pseudomonas fluorescens. In kind it is functional. Summed up:
as §2

Assay [8] can be described thus: Antimicrobial activity against Vibrio anguillarum 775 selected after 120 ug/ml of drug exposure. Format: functional. The essentials: (§3)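 Bacteria were grown 16 h in broth with cecropin B at a concentration chosen empirically to allow growth to mid-log (OD600 ~0.4). Cultures were then diluted to 1 × 10^7 CFU/ml and the MIC was determined by the 16-h OD570 growth-curve area method. Mean ± SD of three experiments, each in triplicate.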

Assay [9] deals with Vibrio vulnificus. Briefly: Antimicrobial activity against Vibrio vulnificus selected after 70 ug/ml of drug exposure. Format: functional. Summed up:
as §3

Assay [10] relates to Pseudomonas fluorescens. Briefly: Antimicrobial activity against Pseudomonas fluorescens selected after 20 ug/ml of drug exposure. Format: functional. Summed up: as §3
The test system of assay [11] is CHSE-214. Briefly: Antimicrobial activity against compound-exposed Vibrio anguillarum 775 infected in CHSE-214 cells assessed as increase in adhesion to cells at 120 ug/ml after 30 mins relative to control. Format: functional, cell-based. The essentials:
(§4)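 CHSE-214 cells (CO2-independent medium, 10% FBS, 20°C, no antibiotics) at 80% confluence were incubated with mid-log V. anguillarum (unexposed or cecropin B-exposed) at an MOI of 100 for 0–90 min at ~22°C. Monolayers were washed twice in PBS and lysed with 1% Triton X-100, and lysates were plated. Adherent bacteria were counted per CHSE-214 cell.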

In assay [12] the test system is CHSE-214. As to the kind of experiment: Antimicrobial activity against compound-exposed Vibrio anguillarum 775 infected in CHSE-214 cells assessed as increase in adhesion to cells at 120 ug/ml after 60 mins relative to control. Format: functional, cell-based. The essentials:
as §4

Assay [13] deals with CHSE-214. Briefly: Antimicrobial activity against compound-exposed Vibrio anguillarum 775 infected in CHSE-214 cells assessed as increase in adhesion to cells at 120 ug/ml after 90 mins relative to control. In kind it is functional, cell-based. The essentials: as §4
For assay [14], the system named is Vibrio anguillarum 775. As to the kind of experiment: Antimicrobial activity against Vibrio anguillarum 775 infected in medaka fish assessed as mortality at 120 ug/ml by immersion challenge assay. Format: functional. Summed up: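 Groups of 20 medaka, 7–8 months old, were immersed 90 min in PBS (pH 7.3, 1.0% NaCl) containing 1 × 10^5 CFU/ml V. anguillarum, either unexposed or pre-exposed to 120 μg/ml cecropin B. Cumulative mortality was recorded over 14 days. Three separate experiments, mean ± SD.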

Assay [15] deals with Yersinia ruckeri. Briefly: Antimicrobial activity against Yersinia ruckeri assessed as appearance of ridges on outer surface of the bacterial cell at 90 ug/ml by SEM. In kind it is functional. The essentials:
(§5)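 Exponential-phase broth cultures, with or without prior cecropin B exposure, were adhered 10 min at room temperature to poly-L-lysine-coated chips. Chips were fixed in 2% glutaraldehyde in cacodylate buffer for 30 min, then in 1% osmium tetroxide overnight. Samples were dehydrated through an ethanol series, critical-point dried, gold sputter-coated and examined by scanning electron microscopy.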

Assay [16] deals with Vibrio vulnificus. As to the kind of experiment: Antimicrobial activity against Vibrio vulnificus assessed as reduced cell size at 70 ug/ml by SEM. Format: functional, organism-based. Summed up:
as §5

Assay [17] relates to Vibrio vulnificus. Briefly: Antimicrobial activity against Vibrio vulnificus assessed as loss of flagella at 70 ug/ml by SEM. Format: functional, organism-based. Summed up: as §5
Assay [18] relates to Vibrio vulnificus. Briefly: Antimicrobial activity against Vibrio vulnificus assessed as appearance of rugose membrane shape at 70 ug/ml by SEM. In kind it is functional, organism-based. The essentials: as §5
Assay [19] has as its system Vibrio anguillarum 775. As to the kind of experiment: Antimicrobial activity against Vibrio anguillarum 775 assessed as reduction in extracellular product secreted by cells at 120 ug/ml. In kind it is functional. The essentials: as §5
Assay [20] in a line: Antimicrobial activity against Vibrio anguillarum 775 selected after passage with 120 ug/ml of compound. Format: functional.

Active and inactive are the calls of the source. The rule behind the calls is not given here.

Consider “H-KWKVFKKIEKMGRNIRNGIVKAGPAIAVLGEAKAL-NH2 [CECROPIN B]”, for which the result in the assay with Vibrio anguillarum 775 [1], with Vibrio vulnificus [2], in the assay on Yersinia ruckeri [3], with CHSE-214 [11], with CHSE-214 [12] and with CHSE-214 [13] was inactive. Moreover, the result in the assay on Vibrio anguillarum 775 [14], in the assay on Yersinia ruckeri [15], in the assay with Vibrio vulnificus [16], in the assay with Vibrio vulnificus [17], in the assay on Vibrio vulnificus [18] and in the assay with Vibrio anguillarum 775 [19] was inactive. Also, the MIC is 147 µg/mL in [4]; 85 µg/mL in the assay with Vibrio vulnificus [5]; 100 µg/mL in the assay with Yersinia ruckeri [6]; 25 µg/mL with Pseudomonas fluorescens [7]; 209 µg/mL in assay [8]; 136 µg/mL against Vibrio vulnificus [9]. Further, the MIC with Pseudomonas fluorescens [10] was 24 µg/mL; in assay [20] it was 142 µg/mL.

By MIC is commonly meant the least concentration at which growth counts as inhibited. Read a low MIC as inhibition by little substance.

The values above are taken from ChEMBL document CHEMBL1671857, “Inducible resistance of fish bacterial pathogens to the antimicrobial peptide cecropin B” (2008).
